Source: ChEMBL document CHEMBL1799956, “Convergent synthesis and biological evaluation of 2-amino-4-(3',4',5'-trimethoxyphenyl)-5-aryl thiazoles as microtubule targeting agents” (J Med Chem, 2011)

Tests used:
HeLa = assay: Antiproliferative activity against human HeLa cells assessed as growth inhibition after 72 hrs by MTT assay; assay type: functional, cell-based
MCF7 = assay: Antiproliferative activity against human MCF7 cells assessed as growth inhibition after 72 hrs by MTT assay; assay type: functional, cell-based; conditions: MCF7, 72 h
A549 [1] = assay: Antiproliferative activity against human A549 cells assessed as growth inhibition after 72 hrs by MTT assay; assay type: functional, cell-based; conditions: A549, 72 h
HT-29 = assay: Antiproliferative activity against human HT-29 cells assessed as growth inhibition after 72 hrs by MTT assay; assay type: functional, cell-based; conditions: HT-29, 72 h
HL-60 = assay: Antiproliferative activity against human HL60 cells assessed as growth inhibition after 72 hrs by MTT assay; assay type: functional, cell-based; conditions: HL-60, 72 h
K562 = assay: Antiproliferative activity against human K562 cells assessed as growth inhibition after 72 hrs by MTT assay; assay type: functional, cell-based; conditions: K562, 72 h
Jurkat = assay: Antiproliferative activity against human Jurkat cells assessed as growth inhibition after 72 hrs by MTT assay; assay type: functional, cell-based
[2] = Antiproliferative activity against human taxol-resistant A549-T12 cells assessed as growth inhibition after 72 hrs by MTT assay; assay type: functional, cell-based; conditions: A549, 72 h
LoVo [3] = assay: Fold resistance, ratio of IC50 for human doxorubicin-resistant LoVo cells overexpressing P-gp to IC50 for human LoVo cells; assay type: functional
Procedure, shortened: (§1)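 Fold resistance taken as the ratio of IC50 in the resistant line to IC50 in the parental line, each IC50 from dose-response curves of at least three independent experiments.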

[4] = Antiproliferative activity against human vinblastine-resistant CEM/VBL100 cells overexpressing P-gp assessed as growth inhibition after 72 hrs by MTT assay; assay type: functional, cell-based; conditions: CEM/VBL100, 72 h
A549 [5] = assay: Fold resistance, ratio of IC50 for human taxol-resistant A549-T12 cells to IC50 for human A549 cells; assay type: functional
CCRF-CEM [6] = assay: Fold resistance, ratio of IC50 for human vinblastine-resistant CEM/VBL100 cells overexpressing P-gp to IC50 for human CEM cells; assay type: functional; procedure, shortened: as §1
Bos taurus [7] = organism: Bos taurus; assay: Displacement of [3H]colchicine from bovine brain tubulin at 5 uM
Procedure, shortened: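 [3H]colchicine binding inhibition with tubulin at 1 μM, [3H]colchicine at 5 μM and test compound at 5 μM.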

LoVo [8] = assay: Antiproliferative activity against human LoVo cells assessed as growth inhibition after 72 hrs by MTT assay; assay type: functional, cell-based
LoVo [9] = assay: Antiproliferative activity against human doxorubicin-resistant LoVo cells overexpressing P-gp assessed as growth inhibition after 72 hrs by MTT assay; assay type: functional, cell-based
CCRF-CEM [10] = assay: Antiproliferative activity against human CEM cells assessed as growth inhibition after 72 hrs by MTT assay; assay type: functional, cell-based
[11] = Inhibition of bovine brain tubulin polymerization after 20 mins by turbidimetric analysis; parameters: species or system Bos taurus
Procedure, shortened: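 Purified tubulin at 10 μM was used for the assembly (polymerization) inhibition assay. IC50 is the concentration inhibiting assembly.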

Bos taurus [12] = organism: Bos taurus; assay: Ratio of combretastatin A-4 IC50 to compound IC50 for bovine brain tubulin

| Compound | IC50 (HeLa) | IC50 (MCF7) | IC50 (A549 [1]) | IC50 (HT-29) | IC50 (HL-60) | IC50 (K562) | IC50 (Jurkat) | IC50 [2] | Ratio IC50 (LoVo [3]) | IC50 [4] | Ratio IC50 (A549 [5]) | Ratio IC50 (CCRF-CEM [6]) | inhibition (Bos taurus [7]) | IC50 (LoVo [8]) | IC50 (LoVo [9]) | IC50 (CCRF-CEM [10]) | IC50 [11] | Ratio IC50 (Bos taurus [12]) |
| --- | --- | --- | --- | --- | --- | --- | --- | --- | --- | --- | --- | --- | --- | --- | --- | --- | --- | --- |
| COc1cccc(-c2sc(N)nc2-c2cc(OC)c(OC)c(OC)c2)c1 | 209 nM | 476 nM | 2370 nM | 239 nM | 118 nM | 728 nM | 48.4 nM |  |  |  |  |  |  |  |  |  |  |  |
| COc1ccc(-c2sc(N)nc2-c2cc(OC)c(OC)c(OC)c2)cc1 | 2.3 nM | 60.9 nM | 20.2 nM | 11.7 nM | 3.2 nM | 5.1 nM | 2.1 nM | 11.4 nM | 0.25 | 1.2 nM | 0.6 | 0.1 | 79% | 3.1 nM | 0.8 nM | 7.7 nM | 1100 nM |  |
| COc1ccc(-c2sc(N)nc2-c2cc(OC)c(OC)c(OC)c2)cc1C | 2.6 nM | 58.7 nM | 305 nM | 24 nM | 4 nM | 67.6 nM | 21.5 nM |  |  |  |  |  | 72% |  |  |  | 1100 nM |  |
| COc1ccc(-c2sc(N)nc2-c2cc(OC)c(OC)c(OC)c2)cc1F | 2 nM | 18.6 nM | 3.1 nM | 5.7 nM | 6.1 nM | 6 nM | 7.3 nM |  |  |  |  |  | 81% |  |  |  | 1200 nM |  |
| CCOc1ccc(-c2sc(N)nc2-c2cc(OC)c(OC)c(OC)c2)cc1Cl | 0.91 nM | 14.1 nM | 11.2 nM | 15.6 nM | 0.27 nM | 8.8 nM | 0.06 nM | 8.5 nM | 0.9 | 0.7 nM | 0.8 | 0.5 | 87% | 2 nM | 1.7 nM | 1.4 nM | 890 nM |  |
| COc1cccc2c1C(=O)c1c(O)c3c(c(O)c1C2=O)C[C@@](O)(C(=O)CO)C[C@@H]3O[C@H]1C[C@H](N)[C@H](O)[C@H](C)O1 [DOXORUBICIN] |  |  |  |  |  |  |  |  | 109.6 |  |  |  |  | 120 nM |  |  |  |  |
| CC(=O)O[C@H]1C(=O)[C@@]2(C)[C@H]([C@H](OC(=O)c3ccccc3)[C@]3(O)C[C@H](OC(=O)[C@H](O)[C@@H](NC(=O)c4ccccc4)c4ccccc4)C(C)=C1C3(C)C)[C@]1(OC(C)=O)CO[C@@H]1C[C@@H]2O [PACLITAXEL] |  |  | 7.2 nM |  |  |  |  | 75.2 nM |  |  | 10.4 |  |  |  |  |  |  |  |
| COc1ccc(-c2sc(N)nc2-c2cc(OC)c(OC)c(OC)c2)cc1Cl | 1.6 nM | 27.3 nM | 37.7 nM | 12.8 nM | 2.8 nM | 36.1 nM | 2.9 nM |  |  |  |  |  | 77% |  |  |  | 880 nM |  |
| COc1cc(-c2nc(N)sc2-c2ccc3ccccc3c2)cc(OC)c1OC | 1.6 nM | 51.2 nM | 3.8 nM | 23.9 nM | 2.7 nM | 22.1 nM | 3.3 nM |  |  |  |  |  | 94% |  |  |  | 740 nM |  |
| COc1cc(-c2nc(N)sc2-c2ccc(C(F)(F)F)cc2)cc(OC)c1OC | 3.2 nM | 0.4 nM | 357 nM | 221 nM | 5.1 nM | 7.6 nM | 8.5 nM |  |  |  |  |  | 25% |  |  |  | 4000 nM |  |
| COc1cc(-c2nc(N)sc2-c2ccc(C)cc2)cc(OC)c1OC | 0.73 nM | 280 nM | 42.8 nM | 12.4 nM | 3.9 nM | 58.7 nM | 3.9 nM |  |  |  |  |  | 88% |  |  |  | 440 nM | 3 |
| COc1cc(-c2nc(N)sc2-c2cc3ccccc3s2)cc(OC)c1OC | 2.8 nM | 47 nM | 16 nM | 19.1 nM | 0.9 nM | 19.6 nM | 0.6 nM |  |  |  |  |  | 86% |  |  |  | 2000 nM |  |
| COc1cc(-c2nc(N)sc2-c2ccccc2)cc(OC)c1OC | 3090 nM | > 10000 nM | 9600 nM | 7920 nM | 3640 nM | 8500 nM | 3830 nM |  |  |  |  |  |  |  |  |  |  |  |
| COc1cc(-c2nc(N)sc2-c2cccc3ccccc23)cc(OC)c1OC | 3860 nM | > 10000 nM | 6320 nM | > 10000 nM | 8660 nM | 9030 nM | 4690 nM |  |  |  |  |  |  |  |  |  |  |  |
| COc1ccc(-c2sc(N)nc2-c2cc(OC)c(OC)c(OC)c2)cc1OC | 249 nM | 1170 nM | 1800 nM | 432 nM | 301 nM | 829 nM | 319 nM |  |  |  |  |  |  |  |  |  |  |  |
| CC[C@]1(O)C[C@@H]2CN(CCc3c([nH]c4ccccc34)[C@@](C(=O)OC)(c3cc4c(cc3OC)N(C)[C@H]3[C@@](O)(C(=O)OC)[C@H](OC(C)=O)[C@]5(CC)C=CCN6CC[C@]43[C@@H]65)C2)C1 [VINBLASTINE] |  |  |  |  |  |  |  |  |  | 230 nM |  | 56.1 |  |  |  | 4.1 nM |  |  |
| CCc1ccc(-c2sc(N)nc2-c2cc(OC)c(OC)c(OC)c2)cc1 | 1 nM | 117 nM | 238 nM | 54.1 nM | 1.1 nM | 49.7 nM | 4.1 nM |  |  |  |  |  | 73% |  |  |  | 1100 nM |  |
